Laboratory results from ChEMBL document CHEMBL4371093, “Divirensols: Sesquiterpene Dimers from the Australian Termite Nest-Derived Fungus Trichoderma virens CMB-TN16” (J Nat Prod, 2019).
Active and inactive are the calls of the source. The calls are words filed in the database; no cut-off is given here.

How the values were obtained:
[1] = test system: SW-620; assay: Growth inhibition of human SW620 cells up to 30 uM after 48 hrs by MTT assay; assay type: functional, cell-based
Procedure, shortened: (§1)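 Adherent cells grown with 10% FBS, 2 mM L-glutamine and penicillin/streptomycin at 37 °C, 5% CO2. Seeded at 3000 cells/well and attached for 18 h. Compound added at a final 30 μM in 1% DMSO for 48 h. MTT then added (final 0.5 mg/mL) for 4 h, formazan dissolved in DMSO, absorbance read at 580 nm. Negative control 1% DMSO, doxorubicin positive control. Run in duplicate. IC50 versus negative control.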

[2] = test system: NCI-H460; assay: Growth inhibition of human NCI-H460 cells up to 30 uM after 48 hrs by MTT assay; assay type: functional, cell-based; procedure, shortened: as §1
[3] = test system: Staphylococcus aureus; assay: Antibacterial activity against Staphylococcus aureus ATCC 25923 up to 30 uM after 24 hrs by spectrophotometric method; assay type: functional, organism-based
Procedure, shortened: (§2)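 Bacteria grown on tryptic soy agar at 37 °C for 24 h. One colony moved to tryptic soy broth and adjusted to 10^4−10^5 CFU/mL. Compound in DMSO, diluted with water to a 600 μM stock in 20% DMSO, then added to broth at a final 30 μM in 1% DMSO. Incubated 37 °C for 24 h, OD600 read. Rifampicin positive control. IC50 taken as 50% growth inhibition.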

[4] = test system: Bacillus spizizenii; assay: Antibacterial activity against Bacillus subtilis ATCC 6633 up to 30 uM after 24 hrs by spectrophotometric method; assay type: functional, organism-based; procedure, shortened: as §2
[5] = test system: Escherichia coli; assay: Antibacterial activity against Escherichia coli ATCC 25922 up to 30 uM after 24 hrs by spectrophotometric method; assay type: functional, organism-based; procedure, shortened: as §2
[6] = Inhibition of DNA polymerase (unknown origin); set-up: species or system Homo sapiens
[7] = test system: HeLa; assay: Growth inhibition of human HeLa cells; assay type: functional; conditions: read-out: LD50 (the source's name)
[8] = test system: MCF7; assay: Growth inhibition of human MCF7 cells; assay type: functional; conditions: read-out: LD50 (the source's name)

Row | SMILES | growth inhibition (GI) [1] | growth inhibition (GI) [2] | Activity [3] | Activity [4] | Activity [5] | IC50 [6] | CC50 [7] | CC50 [8]
1 | CC(C)[C@H]1CC[C@@](O)(COC(=O)/C(=C/[C@H]2C=C(CO)CC[C@@H]2C(C)C)CO)[C@H]2C(=O)OCC(C(=O)O)=C[C@H]12 | inactive | inactive | inactive | inactive | inactive | – | – | –
2 | CC(C)[C@H]1CC[C@@](O)(COC(=O)/C(=C/[C@@H]2[C@@H](C(C)C)CC[C@@]3(O)COC(=O)[C@@H]23)CO)[C@H]2C(=O)OCC(C(=O)O)=C[C@H]12 | inactive | inactive | inactive | inactive | inactive | – | – | –
3 | CC(C)[C@H]1CC[C@@](O)(COC(=O)C2=C[C@H]3[C@@H](OC2)[C@H](CO)CC[C@@H]3C(C)C)[C@H]2C(=O)OCC(C(=O)O)=C[C@H]12 | inactive | inactive | inactive | inactive | inactive | – | – | –
4 | CC(C)[C@H]1CCC(CO)=C[C@@H]1/C=C(\CO)C(=O)O | inactive | inactive | inactive | inactive | inactive | – | – | –
5 | CC(=O)OCC1=C[C@H](/C=C(\CO)C(=O)O)[C@@H](C(C)C)CC1 | inactive | inactive | inactive | inactive | inactive | – | – | –
6 | CC(=O)OC/C(=C\[C@H]1C=C(CO)CC[C@@H]1C(C)C)C(=O)O | inactive | inactive | inactive | inactive | inactive | – | – | –
7 | CC(C)[C@H]1CC[C@@]2(OC(=O)/C(=C/[C@H]3C4=C(CC[C@@H]3C(C)C)COC4=O)CO)COC(=O)[C@H]2[C@@H]1/C=C(\CO)C(=O)O | inactive | inactive | inactive | inactive | inactive | – | – | –
8 | CC(C)[C@H]1CC[C@@](O)(COC(=O)/C(=C/[C@H]2C3=C(CC[C@@H]2C(C)C)COC3=O)CO)[C@@H](C(=O)O)[C@@H]1/C=C(\CO)C(=O)O | inactive | inactive | inactive | inactive | inactive | – | – | –
9 | CC(C)[C@H]1CC[C@@](O)(COC(=O)/C(=C/[C@H]2C3=C(CC[C@@H]2C(C)C)COC3=O)CO)[C@H]2C(=O)OCC(C(=O)O)=C[C@H]12 | inactive | inactive | inactive | inactive | inactive | – | – | –
10 | CC(C)C1CCC(O)(COC(=O)C2=CC3C(C(C)C)CCC4(CO4)C3C(=O)OC2)C2C(=O)OCC(C(=O)O)=CC12 (stereo not drawn) | – | – | – | – | – | 30.8 µM | 33 µM | 31.6 µM
11 | CC(C)[C@H]1CC[C@@]2(OC(=O)/C(=C/[C@H]3C=C(CO)CC[C@@H]3C(C)C)CO)COC(=O)[C@H]2[C@@H]1/C=C(\CO)C(=O)O | inactive | inactive | inactive | inactive | inactive | – | – | –
